Data reported in ChEMBL document CHEMBL1131165, “Inhibitors of acyl-CoA:cholesterol O-acyltransferase. 3. Discovery of a novel series of N-alkyl-N-[(fluorophenoxy)benzyl]-N'-arylureas with weak toxicological effects on adrenal glands” (J Med Chem, 1998).
Activity calls are given as the source filed them. The calls are words filed in the database; no cut-off is given here.

Key:
O-acyltransferase [1] = target: T1, O-acyltransferase (Oryctolagus cuniculus, UniProt G1SFD9); assay: In vitro inhibition of acyl coenzyme A:cholesterol acyltransferase (ACAT) from rabbit intestinal microsomes
T1 sequence (G1SFD9 1-524): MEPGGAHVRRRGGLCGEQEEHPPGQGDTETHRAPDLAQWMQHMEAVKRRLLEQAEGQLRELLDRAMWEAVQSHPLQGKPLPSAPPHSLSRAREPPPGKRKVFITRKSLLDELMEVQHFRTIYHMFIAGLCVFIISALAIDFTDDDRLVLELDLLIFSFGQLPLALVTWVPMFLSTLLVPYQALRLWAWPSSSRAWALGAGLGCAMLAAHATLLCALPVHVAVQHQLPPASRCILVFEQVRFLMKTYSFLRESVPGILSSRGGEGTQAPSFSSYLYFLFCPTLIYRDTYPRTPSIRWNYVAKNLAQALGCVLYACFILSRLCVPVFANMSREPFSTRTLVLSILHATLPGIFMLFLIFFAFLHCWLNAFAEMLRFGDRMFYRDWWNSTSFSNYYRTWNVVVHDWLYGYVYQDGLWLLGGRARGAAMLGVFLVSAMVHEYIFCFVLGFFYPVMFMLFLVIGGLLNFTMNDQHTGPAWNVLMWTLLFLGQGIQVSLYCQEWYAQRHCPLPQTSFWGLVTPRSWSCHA
Procedure, shortened: (§1)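 Enzyme source is microsomes from rabbit intestine. Read-out is the concentration giving 50% inhibition of ACAT activity (IC50, nM). Some IC50 values were estimated relative to the IC50 of a reference inhibitor tested on the same enzyme batch.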

Rattus norvegicus [2] = assay: Percent reduction in cholesterol levels in rats at <0.1 mg/kg; type: functional
Procedure, shortened: (§2)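 In cholesterol-fed rats, compound was given orally either as a dietary admixture or by gavage in PEG400. Read-out is the percent reduction of plasma total cholesterol versus control at the dose indicated. Significance was assessed by unpaired, two-tailed Student's t-test.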

Rattus norvegicus [3] = assay: In vivo hypocholesterolemic activity in cholesterol-fed rats by oral administration in a cholesterol enriched diet; type: functional
Procedure, shortened: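 Rats were fed a cholesterol-enriched diet, and compound was given orally as an admixture in that diet. Read-out is plasma total cholesterol against control, expressed as ED50 (the dose reducing it by 50%) or as percent reduction at the stated dose. Significance was tested by unpaired, two-tailed Student's t-test.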

[4] = In vitro inhibitory activity against acetylated LDL-induced accumulation of cholesteryl esters in mouse peritoneal macrophages; type: functional
Procedure, shortened: (§3)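 Mouse peritoneal macrophages were exposed to acetylated LDL, which induces accumulation of cholesteryl esters. Read-out is the IC50 (nM) for inhibiting that accumulation. Values given in parentheses are percent inhibition at the concentration indicated.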

Rattus norvegicus [5] = assay: In vivo hypocholesterolemic activity in cholesterol-fed rats by oral administration by gavage in PEG400 as a vehicle; type: functional
Procedure, shortened: (§4)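 Cholesterol-fed rats were dosed orally by gavage with PEG400 as vehicle. Plasma total cholesterol was compared with control and reported as ED50 (the dose reducing it by 50%) or as percent reduction at the dose given. Significance was tested by unpaired two-tailed Student's t-test.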

Rattus norvegicus [6] = assay: Percent reduction in cholesterol levels in rats at >0.1 mg/kg; type: functional; procedure, shortened: as §2
Rattus norvegicus [7] = assay: Percent reduction in cholesterol levels in rats at <1 mg/kg; type: functional; procedure, shortened: as §2
[8] = In vitro inhibitory activity against acetylated LDL-induced accumulation of cholesteryl esters in mouse peritoneal macrophages at <10 nM concentration; type: functional; procedure, shortened: as §3
Rattus norvegicus [9] = assay: Percent reduction in cholesterol levels in rats at <0.1 mg/kg; inactive; type: functional, organism-based; settings: in the assay text read “>0.1 mg/kg” for “<0.1 mg/kg”; procedure, shortened: as §2
Rattus norvegicus [10] = assay: In vivo hypocholesterolemic activity in cholesterol-fed rats by oral administration of compound by gavage in PEG400 as a vehicle; inactive at >1; type: functional, organism-based; procedure, shortened: as §4
Rattus norvegicus [11] = assay: Percent reduction in cholesterol levels in rats at 0.032 mg/kg; type: functional; procedure, shortened: as §2
Rattus norvegicus [12] = assay: Percent reduction in cholesterol levels in rats at >1 mg/kg; type: functional; procedure, shortened: as §2
Rattus norvegicus [13] = assay: Percent reduction in cholesterol levels in rats at >0.1 mg/kg; inactive; type: functional, organism-based; procedure, shortened: as §2
[14] = Adrenal toxicity in rabbits at 5 mg/kg i.v., expressed as drug-induced necrosis; + indicates necrosis observed; type: organism-based, Oryctolagus cuniculus; design: dose 5 mg/kg, route intravenous; settings: rabbit, in vivo, iv
Procedure, shortened: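 Rabbits (n = 2) given a single 5 mg/kg iv dose as a solution in PEG400. Adrenal glands were examined for drug-induced necrosis of zona fasciculata cortical cells at 24 h after dosing. Each result is scored against controls as observed (+) or not observed (-).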

O-acyltransferase [15] = target: T1, O-acyltransferase; assay: In vitro inhibitory activity against Acyl coenzyme A:cholesterol acyltransferase from rabbit intestinal microsomes; type: functional; procedure, shortened: as §1
Rattus norvegicus [16] = assay: Percent reduction in cholesterol levels in rats at <0.01 mg/kg; type: functional; procedure, shortened: as §2
Rattus norvegicus [17] = assay: Percent reduction in cholesterol levels in rats at 0.01 mg/kg; type: functional; procedure, shortened: as §2

SMILES	IC50 (O-acyltransferase [1]) [µM]	ED50 (Rattus norvegicus [3]) [mg/kg]	IC50 [4] [µM]	ED50 (Rattus norvegicus [5]) [mg/kg]	other results
CSc1cc(C)nc(SC)c1NC(=O)N(Cc1ccc(Oc2ccc(F)cc2)cc1)C1CCOCC1	0.046	< 0.1			Reduction (Rattus norvegicus [2]): 58%
Cc1cc(C)c(NC(=O)N(Cc2ccc(Oc3ccc(F)cc3)cc2)C2CCCCCC2)c(C)n1	0.062	0.044	0.24	0.77	
COc1ccc(CN(Cc2ccc(Oc3ccc(F)cc3)cc2)C(=O)Nc2c(SC)cc(C)nc2SC)cc1	0.029	> 0.1			Reduction (Rattus norvegicus [6]): 24%
CCOCCN(Cc1ccc(Oc2ccc(F)cc2)cc1)C(=O)Nc1c(SC)cc(C)nc1SC	0.024	> 0.1			Reduction (Rattus norvegicus [6]): 26%
CSc1cc(C)nc(C)c1NC(=O)N(Cc1ccc(Oc2ccc(F)cc2)cc1)C1CCCCCC1	0.09		0.035	< 1	Reduction (Rattus norvegicus [7]): 72%
CSc1cc(C)nc(SC)c1NC(=O)N(Cc1ccccc1)Cc1ccc(Oc2ccc(Br)cc2)cc1	0.01	0.011	0.014	< 0.1	Reduction (Rattus norvegicus [2]): 54%
CSc1cc(C)nc(SC)c1NC(=O)N(Cc1ccc(Oc2ccc(Br)cc2)cc1)C1CCCCCC1	0.028	0.02	< 0.01		Inhibition [8]: 75%
Cc1ccc(NC(=O)N(Cc2ccc(Oc3ccc(F)cc3)cc2)C2CCCCCC2)c(Cl)n1	0.019	> 0.1			
CSc1cc(C)nc(S(C)(=O)=O)c1NC(=O)N(Cc1ccc(Oc2ccc(F)cc2)cc1)C1CCCCCC1	0.078	> 0.1	0.015		Reduction (Rattus norvegicus [9]): inactive
CSc1cc(C)nc(SC)c1NC(=O)N(Cc1ccc(Oc2ccc(F)cc2)cc1)C(C)(C)c1ccccc1	0.024		0.052		ED50 (Rattus norvegicus [10]): inactive
CSc1cc(C)nc(SC)c1NC(=O)N(CCCc1ccccc1)Cc1ccc(Oc2ccc(F)cc2)cc1	0.028	0.025	0.04		
COc1nc(C)cc(SC)c1NC(=O)N(Cc1ccc(Oc2ccc(F)cc2)cc1)C1CCCCCC1	0.029	< 0.032	0.013	1.4	Reduction (Rattus norvegicus [11]): 62%
CSc1nc(C)cc(Cl)c1NC(=O)N(Cc1ccc(Oc2ccc(F)cc2)cc1)C1CCCCCC1	0.012	< 0.1	0.35	> 1	Reduction (Rattus norvegicus [12]): 48%; Reduction (Rattus norvegicus [2]): 77%
COc1nc(C)ccc1NC(=O)N(Cc1ccc(Oc2ccc(F)cc2)cc1)C1CCCCCC1	0.039	> 0.1			Reduction (Rattus norvegicus [13]): inactive
CSc1nc(C)nc(SC)c1NC(=O)N(Cc1ccc(Oc2ccc(F)cc2)cc1)C1CCCCCC1	0.056	0.069	0.02	0.45	Toxicity [14]: necrosis observed
Cc1cc(S(C)(=O)=O)c(NC(=O)N(Cc2ccc(Oc3ccc(F)cc3)cc2)C2CCCCCC2)c(S(C)(=O)=O)n1	0.045	0.068	0.215	0.63	

SMILES	IC50 (O-acyltransferase [1]) [µM]	ED50 (Rattus norvegicus [3]) [mg/kg]	IC50 [4] [µM]	ED50 (Rattus norvegicus [5]) [mg/kg]	other results
CSc1cc(C)nc(SC)c1NC(=O)N(Cc1ccc(Oc2ccc(F)cc2)cc1)C1CCCCCC1		0.034	0.048	0.11	Toxicity [14]: necrosis observed
CSc1cc(C)nc(SC)c1NC(=O)N(Cc1ccc(Oc2ccc(F)cc2)cc1)Cc1c(C)cccc1C			0.021		IC50 (O-acyltransferase [15]): 0.026 µM
CSc1cc(C)nc(Cl)c1NC(=O)N(Cc1ccc(Oc2ccc(F)cc2)cc1)C1CCCCCC1	0.046	0.022	0.047	0.17	Toxicity [14]: necrosis observed
CSc1cc(C)nc(SC)c1NC(=O)N(Cc1ccccc1)Cc1cccc(-c2cc[nH]n2)c1			0.35		
CSc1cc(C)nc(SC)c1NC(=O)N(Cc1cccc(Oc2ccc(F)cc2)c1)C1CCCCCC1	0.073	< 0.1	0.0029		
Cc1cc(C)c(NC(=O)N(Cc2ccc(Oc3ccc(F)cc3)cc2)C2CCCCCC2)c(C)c1	0.025	0.045	0.08	5.3	
O=C(Nc1c(F)cc(F)cc1F)N(Cc1ccccc1)Cc1cccc(-c2cc[nH]n2)c1			7.4		
CSc1cc(C)nc(SC)c1NC(=O)N(Cc1ccc(Oc2ccc(F)cc2)cc1)[C@@H](C)c1ccccc1	0.019	> 0.1	0.26		Reduction (Rattus norvegicus [13]): inactive
Cc1cc(Cl)c(NC(=O)N(Cc2ccc(Oc3ccc(F)cc3)cc2)C2CCCCCC2)c(Cl)n1	0.014	> 0.1			Reduction (Rattus norvegicus [6]): 38%
Cc1cc(S(C)(=O)=O)c(NC(=O)N(Cc2ccc(Oc3ccc(F)cc3)cc2)C2CCCCCC2)c(Cl)n1	0.03	> 0.1	0.35	> 1	Reduction (Rattus norvegicus [12]): 34%; Reduction (Rattus norvegicus [6]): 46%
CSc1cc(C)nc(SC)c1NC(=O)N(Cc1ccccc1)Cc1ccc(Oc2ccc(F)cc2)cc1	0.0091	< 0.01	< 0.01		Reduction (Rattus norvegicus [16]): 58%; Inhibition [8]: 77%
CSc1cc(C)nc(SC)c1NC(=O)N(CCc1ccccc1)Cc1ccc(Oc2ccc(F)cc2)cc1	0.016	0.016	0.0061	2.7	
CSc1cc(C)nc(SC)c1NC(=O)N(Cc1ccc(Oc2ccc(F)cc2)cc1)C1CCCCC1	0.023	< 0.01	< 0.01		Inhibition [8]: 61%; Reduction (Rattus norvegicus [17]): 63%
CSc1cc(C)nc(SC)c1NC(=O)N(Cc1ccc(Oc2ccc(F)cc2)cc1)[C@H](C)c1ccccc1	0.019	0.095	0.11	4.6	
COc1cc(C)nc(OC)c1NC(=O)N(Cc1ccc(Oc2ccc(F)cc2)cc1)C1CCCCCC1	0.033	0.032	0.35	4.5	
